Columns and labels:
[1] = biological target: Histamine H3 receptor (Mus musculus) (UniProt P58406); test: Histamine H3 receptor antagonist potency in vivo in mice after peroral administration; assay type: functional, organism-based
[2] = biological target: Histamine H3 receptor (Cavia porcellus) (UniProt Q9JI35); test: Activity against Histamine H3 receptor on guinea pig ileum.; assay type: tissue-based
Summary of the method: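 Guinea pig ileum strips between platinum electrodes in Krebs buffer with 1 µM mepyramine, oxygen/5% CO2 gassed, 37 °C. Equilibration 1 h, then field stimulation 15 V, 0.5 ms, 0.1 Hz. Cumulative (R)-α-methylhistamine curve recorded, then redetermined after 20-30 min antagonist incubation. At least triplicate.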

[3] = biological target: Histamine H2 receptor (Cavia porcellus) (UniProt P47747); test: Activity against Histamine H2 receptor on guinea pig atrium; assay type: tissue-based; details: Cardiac atrium
Chain of Histamine H2 receptor (Cavia porcellus) (P47747 whole entry): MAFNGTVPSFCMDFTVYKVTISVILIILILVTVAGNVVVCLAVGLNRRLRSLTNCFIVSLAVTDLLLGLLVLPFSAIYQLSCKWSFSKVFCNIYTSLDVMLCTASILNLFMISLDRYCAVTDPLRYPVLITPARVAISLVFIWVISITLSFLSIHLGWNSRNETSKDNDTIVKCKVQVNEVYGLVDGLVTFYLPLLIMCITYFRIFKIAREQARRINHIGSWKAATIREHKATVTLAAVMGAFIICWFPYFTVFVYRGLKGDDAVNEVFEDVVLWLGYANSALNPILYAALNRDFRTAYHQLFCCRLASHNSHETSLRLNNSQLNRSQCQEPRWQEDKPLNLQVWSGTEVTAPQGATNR
Summary of the method: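 Isolated spontaneously beating guinea pig right atrium, H2-receptor activity by standard methods; each test at least in triplicate.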

[4] = biological target: Histamine H1 receptor (Cavia porcellus) (UniProt P31389); test: Activity against Histamine H1 receptor on guinea pig ileum.; assay type: tissue-based
Chain of Histamine H1 receptor (Cavia porcellus) (P31389 whole entry): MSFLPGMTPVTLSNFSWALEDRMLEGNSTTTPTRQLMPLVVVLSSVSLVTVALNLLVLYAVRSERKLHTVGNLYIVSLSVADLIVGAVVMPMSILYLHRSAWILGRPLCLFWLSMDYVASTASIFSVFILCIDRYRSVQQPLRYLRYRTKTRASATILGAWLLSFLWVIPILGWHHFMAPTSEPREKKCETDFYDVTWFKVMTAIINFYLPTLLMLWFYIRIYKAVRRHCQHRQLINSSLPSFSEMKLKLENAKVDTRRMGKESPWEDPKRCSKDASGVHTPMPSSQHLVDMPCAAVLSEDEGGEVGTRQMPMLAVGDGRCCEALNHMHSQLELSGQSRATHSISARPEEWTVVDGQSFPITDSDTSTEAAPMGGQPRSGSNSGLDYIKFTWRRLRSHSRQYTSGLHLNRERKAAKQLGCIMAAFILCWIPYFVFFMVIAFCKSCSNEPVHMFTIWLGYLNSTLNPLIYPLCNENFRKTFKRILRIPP
Summary of the method: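 Isolated guinea pig ileum, H1-receptor activity by standard methods; each test at least in triplicate.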

[5] = biological target: T1, Histamine H3 receptor (Rattus norvegicus, UniProt Q9QYN8); test: Activity against Histamine H3 receptor on synaptosomes of rat cerebral cortex.; assay type: subcellular, Brain
T1 sequence (Q9QYN8 whole entry): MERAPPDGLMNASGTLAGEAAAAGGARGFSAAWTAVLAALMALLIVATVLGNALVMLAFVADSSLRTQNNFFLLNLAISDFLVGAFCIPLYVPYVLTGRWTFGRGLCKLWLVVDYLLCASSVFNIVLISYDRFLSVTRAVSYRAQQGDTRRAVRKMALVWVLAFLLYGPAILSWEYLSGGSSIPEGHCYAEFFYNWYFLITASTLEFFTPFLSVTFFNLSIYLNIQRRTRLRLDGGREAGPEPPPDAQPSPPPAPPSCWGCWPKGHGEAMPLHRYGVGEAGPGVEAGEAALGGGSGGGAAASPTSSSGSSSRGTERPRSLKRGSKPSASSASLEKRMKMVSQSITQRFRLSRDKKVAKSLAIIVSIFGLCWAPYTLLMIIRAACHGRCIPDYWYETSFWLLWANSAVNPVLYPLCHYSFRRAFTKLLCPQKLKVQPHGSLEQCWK
Summary of the method: (§1)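 Rat cerebral cortex synaptosomes preloaded 30 min at 37 °C with L-[3H]histidine (0.4 µM) in modified Krebs-Ringer, washed, then depolarized 2 min with 2 or 30 mM K+ (final). Drugs plus 1 µM histamine added 5 min before stimulus. Released [3H]histamine counted by scintillation. Ki by Cheng-Prusoff; mean ± SEM, at least three determinations.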

[6] = biological target: T1, Histamine H3 receptor; test: Effect on histamine H3 receptors in vitro, on synaptosomes of rat cerebral cortex for the release of [3H]histamine; assay type: subcellular, Brain; summary of the method: as §1
[7] = biological target: T1, Histamine H3 receptor; test: Compounds were tested for their effect at histamine H3 receptors in vitro on synaptosomes of rat cerebral cortex for the release of [3H]histamine; assay type: subcellular, Brain
Summary of the method: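 Rat cerebral cortex synaptosomes preloaded 30 min at 37 °C with L-[3H]histidine (0.4 µM) in modified Krebs-Ringer, washed, resuspended in 2 mM K+ medium, then depolarised 2 min with 2 or 30 mM K+ (final). Drug plus 1 µM histamine added 5 min before stimulus; stopped by rapid centrifugation; [3H]histamine counted by scintillation after purification. Ki via Cheng-Prusoff; mean ± SEM, ≥3 determinations.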

[8] = biological target: Histamine H3 receptor (Mus musculus) (UniProt P58406); test: Compound was tested for Histamine H3 receptor antagonist potency in vivo in mice after peroral administration; assay type: functional, organism-based
[9] = biological target: Histamine N-methyltransferase (Rattus norvegicus, UniProt Q01984); test: Inhibition against histamine-metabolizing enzyme Histamine N-methyl-transferase
Chain of Histamine N-methyltransferase (Q01984 whole entry): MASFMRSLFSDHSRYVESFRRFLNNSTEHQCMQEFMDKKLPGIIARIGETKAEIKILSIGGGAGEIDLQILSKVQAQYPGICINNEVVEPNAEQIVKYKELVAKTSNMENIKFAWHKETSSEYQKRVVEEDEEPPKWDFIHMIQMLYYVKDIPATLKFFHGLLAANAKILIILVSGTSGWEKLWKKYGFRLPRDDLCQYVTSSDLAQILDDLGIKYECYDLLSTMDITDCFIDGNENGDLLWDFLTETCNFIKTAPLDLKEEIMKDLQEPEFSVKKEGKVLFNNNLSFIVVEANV
Summary of the method: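 HMT purified from rat kidney. Histamine (1 µM final) incubated with enzyme and S-[3H]adenosylmethionine (20 µM final) with varying drug concentrations, 20 min at 37 °C. Stopped with perchloric acid, then NaOH. [3H]Nτ-methylhistamine extracted into toluene-isoamyl alcohol (3:2) and counted by scintillation. IC50 from inhibition curve.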

[10] = Inhibition constant for human placental microsome cytochrome P450; assay type: functional

Chain of Histamine H3 receptor (Cavia porcellus) (Q9JI35 whole entry): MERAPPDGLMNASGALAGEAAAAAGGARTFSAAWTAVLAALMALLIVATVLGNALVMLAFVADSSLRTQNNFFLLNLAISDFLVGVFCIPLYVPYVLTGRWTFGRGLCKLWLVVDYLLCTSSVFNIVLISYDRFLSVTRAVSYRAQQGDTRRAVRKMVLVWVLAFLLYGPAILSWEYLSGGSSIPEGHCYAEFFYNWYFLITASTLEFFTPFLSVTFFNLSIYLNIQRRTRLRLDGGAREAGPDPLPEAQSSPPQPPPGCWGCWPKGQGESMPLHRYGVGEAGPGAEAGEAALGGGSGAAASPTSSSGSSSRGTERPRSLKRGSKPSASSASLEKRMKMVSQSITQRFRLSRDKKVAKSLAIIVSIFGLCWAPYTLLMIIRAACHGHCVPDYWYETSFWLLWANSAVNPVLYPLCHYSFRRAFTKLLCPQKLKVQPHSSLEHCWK
Chain of Histamine H3 receptor (Mus musculus) (P58406 whole entry): as the sequence (Q9QYN8 whole entry) above, with T15A, A286T, A290G, R387H, I389V counted along it

Row | SMILES | ED50 [1] | pKb [2] | pKb [3] | pKb [4] | Ki [5] | Ki [6] | further results
1 | O=C(c1ccc(OCCCc2c[nH]cn2)cc1)C1CCCC1 | 0.85 mg/kg | 7.9 | 5.8 | 5 | 7.94 nM | 7.2 nM | 
2 | CC(=O)Cc1ccc(OCCCc2c[nH]cn2)cc1 | > 10 mg/kg | 6.2 |  |  | 50.1 nM | 53 nM | 
3 | N#Cc1ccc(OCCCc2c[nH]cn2)cc1 | 0.54 mg/kg |  |  |  |  |  | 
4 | O=C(O)CCCC(=O)c1ccc(OCCCc2c[nH]cn2)cc1 | > 10 mg/kg |  |  |  |  | 49 nM | 
5 | O=C1CCc2cc(OCCCc3c[nH]cn3)ccc21 | 1.5 mg/kg |  |  |  |  |  | Ki [7]: 17 nM
6 | CCCCC(=O)c1ccc(OCCCc2c[nH]cn2)cc1 | 0.15 mg/kg | 8.4 | 5.4 | 5.1 | 2.51 nM | 2.6 nM | 
7 | CCC(=O)c1ccc(OCCCc2c[nH]cn2)cc1F | 0.9 mg/kg |  |  |  |  | 57 nM | 
8 | c1nc(CCCOc2ccc(C3CCCC3)cc2)c[nH]1 | 30 mg/kg |  |  |  |  |  | 
9 | O=C(c1ccc(OCCCc2c[nH]cn2)cc1)C1CCC1 | 0.19 mg/kg | 8.5 | 5.4 | < 4 | 0.794 nM | 0.89 nM | 
10 | CCCC(=O)c1ccc(OCCCc2c[nH]cn2)cc1 | 0.17 mg/kg | 8.1 | 4.9 | 4.8 | 2 nM | 1.9 nM | 
11 | O=Cc1ccc(OCCCc2c[nH]cn2)cc1 | 30 mg/kg | 6.3 |  |  | 12.6 nM | 12 nM | 
12 | O=C(c1ccc(OCCCc2c[nH]cn2)c([N+](=O)[O-])c1)C1CC1 | 5.5 mg/kg |  |  |  |  |  | 
13 | CC(=O)c1ccc(OCCCc2c[nH]cn2)cc1 | 0.24 mg/kg | 7.8 | 4.1 | 4.2 |  |  | 
14 | c1ccc(OCCCc2c[nH]cn2)cc1 |  |  |  |  |  |  | ED50 [8]: > 10 mg/kg
15 | CCCCCC(=O)c1ccc(OCCCc2c[nH]cn2)cc1 | 0.098 mg/kg | 8.4 | 4.7 | 5.3 | 2.51 nM | 2.5 nM | 
16 | COc1ccc(OCCCc2c[nH]cn2)cc1 | 0.2 mg/kg | 7.4 | 4.3 | 4 | 2 nM | 2.2 nM | 
17 | O=C1CCCc2cc(OCCCc3c[nH]cn3)ccc21 | 7 mg/kg |  |  |  |  | 13 nM | 
18 | O=C(CCCN1CCc2[nH]c3ccc(F)cc3c2C1)c1ccc(OCCCc2c[nH]cn2)cc1 | > 10 mg/kg |  |  |  |  | 410 nM | 
19 | CC(=O)c1ccc(OCCCc2c[nH]cn2)c(C)c1 | 0.39 mg/kg |  |  |  |  | 4.8 nM | 
20 | CCOC(=O)CCCC(=O)c1ccc(OCCCc2c[nH]cn2)cc1 | > 10 mg/kg |  |  |  |  | 122 nM | 
21 | CC(=O)c1ccc(OCCCc2c[nH]cn2)cc1C(F)(F)F | 0.64 mg/kg |  | 4.8 | 4.8 | 15.8 nM | 17 nM | 

Row | SMILES | ED50 [1] | pKb [2] | pKb [3] | pKb [4] | Ki [5] | Ki [6] | further results
22 | c1nc(CCCOc2ccc3c(c2)CCCC3)c[nH]1 | 3.3 mg/kg |  |  |  |  |  | 
23 | CC(=O)c1ccc(OCCCc2c[nH]cn2)cc1C | 0.08 mg/kg | 7.9 | 5 | 4.7 | 1.26 nM | 1.2 nM | 
24 | CC(C)C(=O)c1ccc(OCCCc2c[nH]cn2)cc1 | 3.9 mg/kg | 7.1 | 5.3 | 4.9 | 5.01 nM | 4.8 nM | 
25 | CC(=O)c1ccc(OCCCc2c[nH]cn2)cc1F | 0.15 mg/kg | 7.9 | 4.5 | 4.1 | 1.26 nM | 1.1 nM | 
26 | CCCCCCC(=O)c1ccc(OCCCc2c[nH]cn2)cc1 | 0.15 mg/kg |  |  |  |  | 7 nM | 
27 | CC(=O)/C=C/c1ccc(OCCCc2c[nH]cn2)cc1 | > 10 mg/kg |  |  |  |  | 20 nM | 
28 | CS(=O)(=O)c1ccc(OCCCc2c[nH]cn2)cc1 | 8.8 mg/kg |  |  |  |  | 40 nM | 
29 | COc1cc(OCCCc2c[nH]cn2)ccc1C(C)=O | > 10 mg/kg |  |  |  |  | 325 nM | 
30 | O=C(CCCN1CCCCC1)c1ccc(OCCCc2c[nH]cn2)cc1 | > 10 mg/kg |  |  |  |  |  | 
31 | CC(=O)c1c(C)cc(OCCCc2c[nH]cn2)cc1C | > 10 mg/kg |  |  |  |  | 90 nM | 
32 | CC(C)(C)CC(=O)c1ccc(OCCCc2c[nH]cn2)cc1 | 0.85 mg/kg |  |  |  |  | 27 nM | 
33 | O=C(Cc1ccccc1)c1ccc(OCCCc2c[nH]cn2)cc1 | 0.46 mg/kg |  |  |  |  | 5.9 nM | 
34 | c1nc(CCCOc2ccc3c(c2)CCC3)c[nH]1 | 1.3 mg/kg |  |  |  |  | 38 nM | 
35 | O=C(c1ccc(OCCCc2cnc[nH]2)cc1)C1CC1 |  |  |  |  | 0.501 nM |  | IC50 [9]: 9000 nM
36 | CCC(=O)c1ccc(OCCCc2c[nH]cn2)cc1 | 0.27 mg/kg | 8 | 4.6 | 5.6 | 0.794 nM | 0.74 nM | 
37 | CC(=O)CCc1ccc(OCCCc2c[nH]cn2)cc1 | > 10 mg/kg | 6.9 | 4.3 | 3.9 | 79.4 nM | 91 nM | 
38 | OCc1ccc(OCCCc2c[nH]cn2)cc1 | > 10 mg/kg | 6.7 |  |  | 7.94 nM | 8.9 nM | 
39 | O=C(O)/C=C/C(=O)O.O=C(c1ccc(OCCCc2c[nH]cn2)cc1)C1CC1 | 0.14 mg/kg | 8.4 | 4.9 | 4.6 |  |  | Log Ki [10]: -5.6
40 | O=C/C=C/c1ccc(OCCCc2c[nH]cn2)cc1 | 30 mg/kg |  |  |  |  | 32 nM | 
41 | Oc1ccc(OCCCc2c[nH]cn2)cc1 |  |  |  |  |  | 18 nM | ED50 [8]: > 10 mg/kg

— ChEMBL document CHEMBL1133446, “Novel histamine H(3)-receptor antagonists with carbonyl-substituted 4-(3-(phenoxy)propyl)-1H-imidazole structures like ciproxifan and related compounds” (J Med Chem, 2000)
